In the array DNA melting data of Ke et al. (doi:10.1101/2024.01.08.574731):

Assays:
[1] = folding enthalpy; higher = less favourable; fluorescence melt of hairpins on a sequencing array, two-state fit; conditions: sodium 0.088 M
Summary of the method: (§1)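 Hairpins were imaged by Cy3 fluorescence on a sequenced MiSeq flow cell with annealed Cy3 and quencher oligos, in 50 mM Na-HEPES pH 8.0, 25 mM NaCl, in 2.5 °C steps up to 60 °C. Bootstrapped two-state fits of normalised signals gave melting temperature and folding enthalpy. Four replicates were combined by inverse variance, and fitted temperatures were raised by 9.35 °C to match UV melts.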

[2] = melting temperature; fluorescence melt of hairpins on a sequencing array, two-state fit, raised by 9.35 °C to match UV melts; conditions: sodium 0.088 M
Summary of the method: as §1

Sequence	folding enthalpy [1]	Tm [2]
GTGGTTCGAAAGAATCAC (((.(((....))).)))	-47.5 kcal/mol	53.7 °C
GCGAACGGAAACGTTTGC ((.((((....)))).))	-46.8 kcal/mol	56.4 °C
GATCGCGAAAGCGACATC ((((((....)))..)))	-8.3 kcal/mol	32.1 °C
GCCGGCGGAAACGCCGAC (.(((((....))))).)	-10.3 kcal/mol	59.4 °C
GATCTAAAGTAGATC ((((((...))))))	-22.2 kcal/mol	37.1 °C
GTCTCCCGAAAGGGCGAC (((.(((....))).)))	-30.8 kcal/mol	53.2 °C
GCAGGCGGAAACGCTTGC (((.(((....))).)))	-38.5 kcal/mol	62.1 °C
GATCTTGGCCAAGATC ((((((....))))))	-57.1 kcal/mol	54.8 °C
GTTCACGGAAACGCGAAC ((((.((....)).))))	-47.1 kcal/mol	48.3 °C
GTTTCCGGAAACGAAAAC ((((.((....)).))))	-16.8 kcal/mol	38.8 °C
GGCGCGCCGAAAGGCGCC (((..(((....))))))	-4.97 kcal/mol	44.5 °C
GGAACCGAAAGGTTATCC ((((((....)))..)))	-11.8 kcal/mol	35.9 °C
GCAAACGGAAACGTTCAC (..((((....))))..)	-8.17 kcal/mol	24.7 °C
GGAGTTGGAAACAGCTCC ((((.((....)).))))	-43.9 kcal/mol	50.2 °C
GCGTTGGAACGC ((((....))))	-16.5 kcal/mol	52.4 °C
GTTATCCGAAAGGAGAAC (((.(((....))).)))	-37.4 kcal/mol	51.1 °C
GGAACCGCGAAAGCGTCC (((..(((....))))))	-7.7 kcal/mol	26.3 °C
GACAAAGGAAACCTTGTC (((((.(....).)))))	-29.5 kcal/mol	36.4 °C
GATCAGAGAGCTGATC ((((((....))))))	-31 kcal/mol	46.2 °C
GGCTCCCGAAAGGGGCC (((.(((....))))))	-30.1 kcal/mol	68 °C
GCGCCACGAAAGTGACGC (((.(((....))).)))	-38.4 kcal/mol	66 °C
GCAAACGGAAACGTTCGC ((.((((....)))).))	-29.7 kcal/mol	46.4 °C
GTACAGCGAAAGCTCTAC (((.(((....))).)))	-17.3 kcal/mol	29.5 °C

Sequence	folding enthalpy [1]	Tm [2]
GTTGACGAAAGTCGAAAC ((((((....)))..)))	-12 kcal/mol	30.9 °C
CGTATCGGAAACGAACG (((.(((....))))))	-24.5 kcal/mol	36.2 °C
GGCACCGAAAGGTAAGCC ((((((....)))..)))	-35 kcal/mol	52.6 °C
GCGGTCGAAAGACTCCGC ((((((....)))..)))	-25.4 kcal/mol	50.7 °C
GATCTGACACCAGATC ((((((....))))))	-34.7 kcal/mol	46.1 °C
GATCCTCGTAGGATC ((((((...))))))	-34.2 kcal/mol	54.5 °C
GATCCTTGATAGGATC ((((((....))))))	-35.4 kcal/mol	50.5 °C
GCTTTTGGAAACAGAAGC ((((.((....)).))))	-25.1 kcal/mol	41.4 °C
GATACACGAAAGTGGATC (((.(((....))).)))	-37.4 kcal/mol	56.6 °C
GAGAGCGAAAGCTAACTC ((((((....)))..)))	-12.7 kcal/mol	33 °C
CGCTCGGAAACGAGAGCG ((((((....)))..)))	-25.7 kcal/mol	52.2 °C
GCATACGAAAGTACTGC ((((((....))).)))	-22.4 kcal/mol	41.4 °C
GTTGACGAAAGTCCGAAC ((((((....)))..)))	-10.6 kcal/mol	29 °C
GGGCGCCGAAAGGCACCC (((.(((....))).)))	-22.8 kcal/mol	67.5 °C
GCCCAGCGAAAGCTAGGC (((.(((....))).)))	-42.3 kcal/mol	54.1 °C
GGCTTTGAAAAAAGCC ((((((....))))))	-38.5 kcal/mol	57.6 °C
GGCCTCCCGAAAGGGGCC (((..(((....))))))	-18.7 kcal/mol	59.1 °C
GCATTGAAAAATGC (((((....)))))	-31.2 kcal/mol	49.2 °C
GTTTTGAAAAAAAC (((((....)))))	-12 kcal/mol	37.6 °C
GAACTTGGAAACGAGTTC (((((.(....).)))))	-38 kcal/mol	44.2 °C
GATCGATGTGTCGATC ((((((....))))))	-40.2 kcal/mol	57.9 °C
GCTAGCGAAAGCTGCAGC ((((((....)))..)))	-13.2 kcal/mol	46 °C
GATCATTTTGATGATC ((((((....))))))	-51.2 kcal/mol	49.5 °C

Sequence	folding enthalpy [1]	Tm [2]
GCTCTTCGAAAGAAAAGC (((.(((....))).)))	-31.4 kcal/mol	34.6 °C
TGAACGAAAGTTCA (((((....)))))	-20.6 kcal/mol	53.3 °C
GATGACCGAAAGGTTATC (((.(((....))).)))	-36.2 kcal/mol	51 °C
GCTAGGCGAAAGCATTGC ((.(.((....)).).))	-19.2 kcal/mol	42.1 °C
GTCTCGCGAAAGCGGAC (((.(((....))))))	-16.9 kcal/mol	53.7 °C
GTTCAAGGAAACTCGAAC ((((.((....)).))))	-11.7 kcal/mol	28.7 °C
GCGTGGCGAAAGCCCAGC ((..(((....)))..))	-18.3 kcal/mol	56.2 °C
GATCTGTGGCAGATC ((((((...))))))	-30.3 kcal/mol	49.1 °C
GTTCCCGAAAGGGTTAAC ((((((....)))..)))	-8.45 kcal/mol	30.1 °C
GAATGTGGAAACACATTC (((((((....)))))))	-38.6 kcal/mol	59.4 °C
GATCGCTGGAGCGATC ((((((....))))))	-37.8 kcal/mol	68.5 °C
GCACAGGGAAACCCATGC (((..((....))..)))	-17.6 kcal/mol	32 °C
GTAGTCGGAAACGGCTAC ((((.((....)).))))	-43.1 kcal/mol	54.6 °C
GATTCCCGAAAGGGATC (((.(((....))))))	-13.1 kcal/mol	47.3 °C
GTGGCCGGAAACGGTCAC (((.(((....))).)))	-37.2 kcal/mol	66.1 °C
GCGACGCGAAAGCTGCGC (((..((....))..)))	-23.7 kcal/mol	61.9 °C
GATCCGTACCGGATC ((((((...))))))	-34.8 kcal/mol	58.9 °C
GATCCACCTATGGATC ((((((....))))))	-41.4 kcal/mol	50.1 °C
GGTTAAGCGAAAGCTACC (((..(((....))))))	-18.2 kcal/mol	39.4 °C
GAGGACGCGAAAGCGCTC (((..(((....))))))	-12.9 kcal/mol	36.9 °C
GCGGAGGGAAACCCCCAC (.((.((....)).)).)	-7.96 kcal/mol	22.4 °C
GATCGGCTCCCCGATC ((((((....))))))	-42.1 kcal/mol	55.2 °C
GTATGGCGAAAGCCTAC (((.(((....))))))	-13.2 kcal/mol	46.6 °C

Sequence	folding enthalpy [1]	Tm [2]
GCGACGGGAAACCGCCGC (((.(((....))).)))	-45.2 kcal/mol	64.2 °C
GAGCTACGAAAGTAACTC (((.(((....))).)))	-25.5 kcal/mol	42.3 °C
GTCACAGAAATGTGAC ((((((....))))))	-35.2 kcal/mol	56.8 °C
GCATCGCGAAAGCTAGGC ((.(.((....)).).))	-14 kcal/mol	42.8 °C
GTACTCCGAAAGGAATAC (((.(((....))).)))	-26 kcal/mol	37.7 °C
GTGATCGAAAGATCAC ((((((....))))))	-37.1 kcal/mol	67.4 °C
GGCGTCGGAAACGATGCC (((.(((....))).)))	-38.2 kcal/mol	65.7 °C
GGTAACGAAAGTTTACC ((((((....))).)))	-22.4 kcal/mol	43.3 °C
GATCAACAACTTGATC ((((((....))))))	-35.1 kcal/mol	38.4 °C
GATCTCTCAAGAGATC ((((((....))))))	-40.8 kcal/mol	53.7 °C
GGAGCCCGAAAGGGTTCC (((.(((....))).)))	-25.7 kcal/mol	68.4 °C
GCCTGGCGAAAGCGAAGC ((.(.((....)).).))	-7.77 kcal/mol	31.9 °C
GCGTCGCGAAAGCGGTGC ((..(((....)))..))	-18.1 kcal/mol	58.9 °C
GACCCCGAAAGGGCCGTC ((((((....)))..)))	-14 kcal/mol	35.7 °C
GTTATTCCGAAAGGAAAC (((..(((....))))))	-7.61 kcal/mol	21.5 °C
GGTCGCGGAAACACGACC (((((.(....).)))))	-41 kcal/mol	56.9 °C
GCATTGCGAAAGCGTTGC (((..((....))..)))	-21.9 kcal/mol	47.5 °C
GATCAATGGGTTGATC ((((((....))))))	-35.5 kcal/mol	48.3 °C
GCTCAAACGAAAGTTAGC (((..(((....))))))	-22.6 kcal/mol	29.4 °C
GTTCAGGGAAACTTGAAC (((((.(....).)))))	-22.8 kcal/mol	40.7 °C
GATCGCGAAAGCGTTATC ((((((....)))..)))	-15 kcal/mol	28.1 °C
GAGCGCGAAAGCGGCTC ((((((....))).)))	-20.6 kcal/mol	67.8 °C
TACAGGAAACTGTA (((((....)))))	-14.5 kcal/mol	37.7 °C
